DNMT1 inh: human DNMT1 methyltransferase inhibitors, primary screen, biochemical, molecular beacon, fluorescence, HinP1I cleavage, uHTS; DNA (cytosine-5)-methyltransferase 1 (Homo sapiens), P26358; inhibition (reported as % activation of signal), % at 10 µM; hit rate 0.83% among 360,000; AID 588458, 2011; in the data active = inhibition above about 50%
STEP block: STEP phosphatase inhibitors, primary screen, biochemical, fluorescence intensity, uHTS | recombinant STEP, OMFP fluorogenic substrate | inhibition, % at 20 µM | hit rate 0.25% among 360,000 | AID 588621, 2011;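 active = inhibition at 20 µM, scaled per plate between control wells, above about 37%, limit read from the data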;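 also: 0% = DMSO with enzyme and substrate and 100% = substrate only without enzyme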
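Assay system: isolated STEP enzyme. Buffer or medium: pH 6.0 Bis-Tris with DTT and Tween 20. Also added: fluorogenic phosphatase substrate OMFP at 25 µM final. Dosing: 20 µM, 1% DMSO. Timing: 20 min reaction, room temperature, in the dark. Measured by: fluorescence intensity, excitation 480 nm, emission 540 nm. Evaluation: normalized % inhibition.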
Scp1 inh: Scp-1 phosphatase inhibitors, primary screen, biochemical, colorimetric, uHTS; Carboxy-terminal domain RNA polymerase II polypeptide A small phosphatase 1 (Homo …; Recombinant Scp1, phosphopeptide, malachite green phosphate absorbance; inhibition, % at 20 µM; hit rate 0.88% among 340,000;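 active = inhibition above about 50% at 20 µM, limit read from the data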;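 also: plate controls were DMSO wells with enzyme for no effect and wells lacking enzyme for full effect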
Target sequence (Q9GZU7 76-261 limits assumed): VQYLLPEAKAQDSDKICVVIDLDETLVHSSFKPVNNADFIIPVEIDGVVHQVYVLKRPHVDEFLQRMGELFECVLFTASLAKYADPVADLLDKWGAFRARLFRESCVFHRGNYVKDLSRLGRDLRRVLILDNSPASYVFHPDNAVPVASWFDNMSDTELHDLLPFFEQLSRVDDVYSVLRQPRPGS
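Test system: SCP-1 catalytic domain; Buffer or medium: Acidic Tris acetate buffer with magnesium and detergent; Also added: Phosphorylated 17-residue peptide substrate; Compound: single 20 µM dose, 1% DMSO; Schedule: enzyme reaction 45 min at room temperature, colour 5 min, stabilisation 30 min; Signal: Phosphate-binding colour reagent, absorbance read at 630 nm.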
Rpn11 block: Rpn11 (PSMD14) deubiquitinase inhibitors, primary screen, biochemical, fluorescence polarization, uHTS | 26S proteasome non-ATPase regulatory subunit 14 (Homo sapiens), O00487 | human 26S proteasome, Ub4-pepOG fluorescence polarization; 20S core pre-blocked with epoxomicin | inhibition, % at 20 µM | hit rate 0.59% among 360,000 | AID 588493, 2011;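 active = inhibition at 20 µM, scaled to each plate's controls, above about 33%, limit read from the data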
Target sequence (O00487 whole entry, looked up): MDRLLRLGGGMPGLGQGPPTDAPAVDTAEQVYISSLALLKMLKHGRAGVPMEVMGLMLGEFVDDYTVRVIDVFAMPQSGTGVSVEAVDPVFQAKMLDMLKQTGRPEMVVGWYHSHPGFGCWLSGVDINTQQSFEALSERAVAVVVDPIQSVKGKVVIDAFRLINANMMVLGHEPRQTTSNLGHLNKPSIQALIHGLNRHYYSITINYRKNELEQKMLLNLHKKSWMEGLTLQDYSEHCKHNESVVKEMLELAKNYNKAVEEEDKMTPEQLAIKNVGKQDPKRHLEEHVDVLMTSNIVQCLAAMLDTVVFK
LMPTP inh: LMPTP phosphatase inhibitors, primary screen, biochemical, fluorescence intensity, uHTS. Low molecular weight phosphotyrosine protein phosphatase (Homo sapiens), P24666. recombinant LMPTP-A, OMFP fluorogenic substrate. inhibition, % at 20 µM. hit rate 0.22% among 360,000. AID 651560, 2012;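 active = compounds that cut the enzyme signal by at least half of the control window in the single-dose screen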;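 also: plate controls were DMSO wells with enzyme plus substrate for no effect and substrate without enzyme for full effect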
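Assay system: LMPTP-A enzyme. Input: 0.625 nM LMPTP-A final. Probe or stimulus: 400 µM OMFP. Compound dosing: single 20 µM dose. Schedule: 50 min dark incubation at room temperature. Detection: fluorescence intensity of OMFP turnover product. Read-out: percent inhibition versus substrate-only and uninhibited controls. Benchmarks: no-enzyme low control, uninhibited high control.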
SUMO1-SIM PPI: modulators of SUMO1 protein-protein interactions, primary screen, biochemical, uHTS; Small ubiquitin-related modifier 1 (Homo sapiens), P63165; SUMO1 binding to a labelled peptide, TR-FRET, 1 h; inhibition, % at 20 µM; hit rate 0.33% among 360,000; AID 602429, 2012; in the data active = inhibition above about 37%
Target sequence (P63165 whole entry, looked up): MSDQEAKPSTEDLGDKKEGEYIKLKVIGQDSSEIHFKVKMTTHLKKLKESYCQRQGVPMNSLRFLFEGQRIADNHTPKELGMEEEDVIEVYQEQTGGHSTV
DNMT1 confirm: DNMT1 methyltransferase inhibitor retest, confirmation, biochemical, molecular beacon, fluorescence, single concentration | hit rate 8% among 2,300 | AID 602385, 2012 | DNMT1 molecular beacon HinP1I cleavage | inhibition, % at 10 µM | shares compounds with DNMT1 inh;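 active = average inhibition of at least 30% in the single-concentration confirmation test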
Beacon interf: shows spectral interference in the DNMT1 beacon assay | shares compounds with DNMT1 inh | DNMT1 molecular beacon spectral interference counterscreen, fluorescence 485/520 | activation (fluorescence interference), % at 10 µM | hit rate 1% among 2,300 | AID 602387;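 active = activation of at least 30% at 10 µM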;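 also: DNMT1 catalytic domain with a HinP1I cleavage step and a FAM/dabcyl DNA beacon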
Rpn11 inh conf: Rpn11 (PSMD14) deubiquitinase inhibitors, confirmation, biochemical, fluorescence polarization, single concentration. inhibition, % at 20 µM. shares compounds with Rpn11 block. hit rate 29% among 1,900. purified human 26S proteasome, Ub4-pepOG fluorescence polarization; proteasome pretreated with epoxomicin
MMP-2 inh: MMP-2 enzyme inhibition, confirmation, counter-screen for RPN11 inhibitor project, biochemical, fluorescence, single concentration. shares compounds with Rpn11 block. recombinant MMP-2, FRET peptide cleavage fluorescence. inhibition, % at 20 µM. hit rate 4% among 1,900. AID 602330, 2012;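 also: human MMP-2 activated beforehand with APMA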
Thrombin FP: bovine thrombin protease inhibition, confirmation, counter-screen for Rpn11 inhibitor project, biochemical, fluorescence polarization, single concentration | shares compounds with Rpn11 block | bovine thrombin cleavage of Ub4-pepOG | inhibition, % at 20 µM | hit rate 13% among 1,900;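 active = mean inhibition at least 40% at 20 µM, or signal 3 deviations below plate average, so some actives read negative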;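 also: plate controls were thrombin with DMSO for no effect and buffer wells lacking thrombin for full effect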
STEP conf: STEP phosphatase inhibitor hit confirmation, biochemical, fluorescence intensity, single concentration | shares compounds with STEP block | recombinant STEP, OMFP fluorogenic substrate | inhibition, % at 20 µM | hit rate 32% among 520 | AID 623866, 2012; call rule not given here;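 also: 0% = enzyme with substrate plus DMSO and 100% = substrate without enzyme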
* marks the source's active call; other numbers are inactive results; . = not tested or not shown; + = active, no number. In the library only some 2.3% were active in any assay of this set; here they are far more common. Rule as the data show it, unless noted: active = inhibition above about 40%; inactive = the rest.

SMILES	DNMT1 inh	STEP block	Scp1 inh	Rpn11 block	LMPTP inh	SUMO1-SIM PPI	Rpn11 inh conf	MMP-2 inh	Thrombin FP	others
COc1cc(NC(=O)Cn2cnc(C(=O)Nc3ccc(C)c(C)c3)n2)cc(OC)c1OC	-0.3	-3.0	3.9	5.6	1.7	-0.7	.	.	.
Cc1ccc2nc(NC(=O)c3ccc(S(=O)(=O)N4CCCc5ccccc54)cc3)sc2c1	95.2*	121.1*	-6.3	41.3*	1.0	0.9	-14.8	-34.0	-13.6	DNMT1 confirm=2.5;Beacon interf=4.0;STEP conf=-4.7
CCOC(=O)C1(CCCc2ccccc2)CCN(C(=O)c2cncs2)CC1	2.5	2.0	-9.6	-3.4	-0.2	-3.4	.	.	.
COc1ccc(NS(=O)(=O)c2cc(N=Nc3c(O)[nH]c(=O)[nH]c3=O)ccc2OC)cc1Br	-8.8	1.8	.	6.6	0.6	-27.6	.	.	.
COC(=O)c1ccc2nc(-c3ccc(Cl)cc3)c(Cc3ccc(OC)cc3C)n2c1	.	.	.	.	3.1	-2.6	.	.	.
N=C1/C(=C\c2coc3ccccc3c2=O)C(=O)N=C2SC(c3ccncc3)=NN12	35.0	-24.5	46.6	.	3.0	22.9	.	.	.
Cc1ccc(S(=O)(=O)c2c(N)n(NC(=O)c3ccco3)c3nc4ccccc4nc23)cc1	-5.2	-1.4	-2.5	39.2*	-1.6	-4.6	5.2	-44.9	-3.4
COc1ccc(/C=C2\SC(=S)N(C(Cc3ccccc3)C(=O)O)C2=O)cc1 (centres undefined)	3.3	6.8	-4.5	7.2	0.4	-14.0	.	.	.
O=c1cc(N2CCc3ccccc3C2)[nH]c(=O)n1Cc1ccc(F)cc1	-10.2	-0.8	-8.4	55.8*	0.2	3.3	-2.3	-25.8	-12.9
Cc1ccc(C23CC4CC(CC(C(=O)NC(C)C(N)=O)(C4)C2)C3)cc1 (centres undefined)	-0.3	-3.0	-6.5	-2.8	-0.5	-7.2	.	.	.
CC(C)(C)OC(=O)n1cccc1/C=C1\c2ccccc2C(=O)N1c1ccccc1	-14.8	-0.1	-4.2	41.3*	1.6	0.2	33.8	21.2	7.2
Cc1cc(C(F)(F)F)nc(SCCN2CCOCC2)c1C#N	-0.2	-1.6	-5.2	44.5*	-1.1	4.6	50.0*	-13.1	29.3
O=C(CC1OC(=O)c2ccccc21)Nc1cc(Cl)ccc1N1CCCC1 (centres undefined)	21.5	1.1	-0.7	64.6*	23.6	6.0	62.1*	-6.5	-13.4
Cc1ccc(-c2ccc(/C=C/C(=O)c3ccccc3)o2)cc1	4.3	-0.6	-11.2	76.3*	1.8	-0.1	28.4	-15.0	-2.0
CN(C)c1ccc(N=Cc2nc(-c3ccccc3)oc2OC(=O)c2ccccc2)cc1	5.1	-2.9	-7.4	48.2*	-0.2	-3.0	48.6*	-0.2	+
COc1ccccc1-c1csc(-n2ncc(C#N)c2N)n1	76.5*	60.7*	.	92.2*	41.3	95.3*	45.1*	49.7*	-15.7	DNMT1 confirm=11.5;Beacon interf=-0.1;STEP conf=19.0
Cc1noc(C)c1S(=O)(=O)Nc1ccc2c(c1)C(=O)N([C@H](C)CO)C[C@H](C)[C@@H](CN(C)C(=O)Nc1ccc(C(F)(F)F)cc1)O2	5.8	-1.5	37.1	3.0	-1.4	3.4	.	.	.
CCOC(=O)c1c(NC(=O)C2=C(C)NC(=S)NC2c2ccc(F)cc2F)sc(C)c1C (centres undefined)	-6.8	-2.0	-12.8	38.4*	1.4	-4.3	-14.5	10.8	-20.1
Cc1ccc(C(=O)NC2(O)C(=O)c3ccccc3C2=O)cc1C	24.4	2.6	3.8	7.2	1.4	-4.2	.	.	.
C[C@H](c1ccccc1)N1C[C@H](COCc2ccccc2)Oc2cc(N3CC[C@@H](O)C3)ccc2S1(=O)=O	.	.	.	.	1.8	4.0	.	.	.
CCOc1ccc(N2CC(O)=C(c3nc4ccccc4c(=O)[nH]3)C2=N)cc1	25.1	5.9	-2.2	5.9	-0.5	28.8	.	.	.
CCC/C=C(\CCC)C(NS(=O)(=O)c1cccc2cccnc12)c1ccc(C(=O)OC)cc1 (centres undefined)	.	.	-2.7	.	.	.	.	.	.
Cc1ccc(-c2nc(NCCCO)c3ccccc3n2)cc1	6.6	-5.8	-5.7	-2.4	48.2	21.3	.	.	.
CCc1nnc(NC(=O)CSc2nnc3scc(-c4ccc(C)cc4)n23)s1	2.0	2.5	-5.3	0.6	-0.1	0.5	.	.	.
CCOC(=O)c1nc2cc3n(c(CC(C)C)c-2c1C)CC(C)=C3C	-3.5	-1.2	-0.7	55.9*	2.1	-8.1	18.3	5.8	13.6
O=C(c1ccc(CSc2nc3ccncc3[nH]2)cc1)N1CCCCC1	-4.9	-0.8	-12.9	-5.3	13.1	5.9	.	.	.
CCCC(=O)NC(c1cccs1)c1cc(Cl)c2cccnc2c1O (centres undefined)	-4.7	1.1	-3.9	26.4	1.4	6.3	.	.	.
O=C(CSc1nnc(SCc2ccccc2)s1)N/N=C/C=C/c1ccccc1[N+](=O)[O-]	-2.0	3.6	-11.7	-2.0	1.5	-5.3	.	.	.
CC(C)OC(=O)c1c(N)n(CCCN2CCOCC2)c2nc3ccccc3nc12	-4.4	-0.1	16.8	6.7	1.0	-7.0	.	.	.
